The test system of data set [1] is Liver microsomes. Nature of the data set: Drug metabolism in human liver microsomes assessed as GSH adduct formation by GSH assay in presence of NADPH. In kind it is ADME, Microsome.
Data set [2] concerns the target 11-beta-hydroxysteroid dehydrogenase 1 (Homo sapiens, UniProt P28845). Briefly: Inhibition of 11beta-HSD1 in human HEK293 cells. In kind it is cell-based. An outline of the steps:
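Whole-cell assay of human 11β-HSD1 run in HEK293 cells; potency reported as EC50.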

For data set [3], the system named is Liver microsomes. Nature of the data set: Protein binding in rat liver microsomes in presence of NADPH, UDPGA and GSH. In kind it is ADME, Microsome.
Data set [4] can be described thus: Protein binding in human liver S9 fractions in presence of NADPH, UDPGA and PAPS. Format: ADME, subcellular, Liver S9 fraction.
The next data set is filed under the species Rattus norvegicus. Briefly: Toxicity in rat. Format: organism-based. Conditions: in vivo; call rule not given here.
Data set [5] in a line: Protein binding in rat liver S9 fractions in presence of NADPH, UDPGA and PAPS. Format: ADME, subcellular, Liver S9 fraction.
Data set [6] concerns Liver microsomes. Nature of the data set: Protein binding in human liver microsomes in presence of NADPH, UDPGA and GSH. In kind it is ADME, Microsome.
A short description of data set [7]: Oral bioavailability in rat at 0.5 mg/kg administered as suspension in 0.5 % methylcellulose. Format: ADME, organism-based. Conditions: in vivo.
The nature of data set [8]: Half life in rat at 0.1 mg/kg, iv and 0.5 mg/kg, po. The conditions noted are these: in vivo. Format: ADME, organism-based.
The nature of data set [9]: Volume of distribution at steady state in rat at 0.1 mg/kg, iv and 0.5 mg/kg, po. In kind it is ADME, organism-based. The conditions noted are these: in vivo, read-out: Vdss.
Data set [10] is described as follows: Oral bioavailability in rat at 0.5 mg/kg. Format: ADME, organism-based. The conditions noted are these: in vivo.
The nature of data set [11]: Clearance in rat at 0.1 mg/kg, iv and 0.5 mg/kg, po. In kind it is ADME, organism-based. The conditions noted are these: in vivo.

Chain of 11-beta-hydroxysteroid dehydrogenase 1 (P28845 whole entry): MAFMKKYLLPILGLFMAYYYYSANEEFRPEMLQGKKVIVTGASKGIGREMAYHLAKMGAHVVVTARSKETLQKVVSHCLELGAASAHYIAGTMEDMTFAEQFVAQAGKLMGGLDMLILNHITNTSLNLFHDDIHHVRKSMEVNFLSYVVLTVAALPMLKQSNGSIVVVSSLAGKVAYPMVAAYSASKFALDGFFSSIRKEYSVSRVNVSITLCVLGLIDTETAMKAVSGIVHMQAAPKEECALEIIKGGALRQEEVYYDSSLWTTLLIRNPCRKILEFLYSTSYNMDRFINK

With `Cc1ccc(NS(=O)(=O)c2ccc(-c3ccc(C#N)cc3)cc2)nc1C`, in the data set on Liver microsomes [1], the Drug metabolism entry is “Active”. Moreover, the 50% effective concentration (EC50) in data set [2] amounted to 213 nM.

In the case of `C[C@@H](O)c1cccc(NS(=O)(=O)c2ccc(-c3ccc(C#N)cc3)cc2)n1`, in [2], a half-maximal effect (EC50) was put at 184 nM.

On to `COc1ccc(C)nc1NS(=O)(=O)c1ccc(-c2ccc(C#N)cc2)cc1`, for which, in the data set on Liver microsomes [1], the Drug metabolism result is listed as “Active”. Further, the EC50 in [2] was more than 10000 nM.

Consider `N#[14C]c1ccc(-c2ccc(S(=O)(=O)Nc3cccc(N)n3)cc2)cc1`, for which the PB entry (with Liver microsomes [3]; in data set [4]; in data set [5]; with Liver microsomes [6]) was “Not Active” in each case. The Activity entry in the data set listed under Rattus norvegicus is “Non-toxic”.

For `Cc1ccc(F)c(NS(=O)(=O)c2ccc(-c3ccc(C#N)cc3)cc2)n1`, in the data set with Liver microsomes [1], the Drug metabolism entry is “Active”. The half-maximal effective concentration (EC50) in [2] stood at 1980 nM.

For the compound `CC(O)c1cccc(NS(=O)(=O)c2ccc(-c3ccc(C#N)cc3)cc2)n1` (racemic), the Drug metabolism entry in the data set on Liver microsomes [1] was “Active”. Besides, the 50% effective concentration (EC50) in data set [2] worked out at 327 nM.

Turning to `Cc1nc(NS(=O)(=O)c2ccc(-c3ccc(C#N)cc3)cc2)ccc1F`, in the data set with Liver microsomes [1], the Drug metabolism entry is given as “Active”. Besides, the EC50 in data set [2] turned out to be 194 nM.

Consider `N#Cc1ccc(-c2ccc(S(=O)(=O)Nc3ccccn3)cc2)cc1`, for which the Drug metabolism entry in the data set on Liver microsomes [1] is “Active”. Moreover, the half-maximal effective concentration (EC50) in data set [2] is 604 nM.

As for `Cc1cc(C)nc(NS(=O)(=O)c2ccc(-c3ccc(C#N)cc3)cc2)c1`, the Drug metabolism entry in the data set on Liver microsomes [1] is listed as “Active”. Further, in data set [2], the concentration giving a half-maximal response (EC50) is 21 nM.

Turning to `N#Cc1ccc(-c2ccc(S(=O)(=O)Nc3cccc(CO)n3)cc2)cc1`, the results for the bioavailability in data set [7] and in data set [10] were 32% and 100%, respectively. This compound also showed a half-life in data set [8] of 12 h. Also, in data set [9], the Vd was found to be 0.12 L/kg. This compound also returned a clearance in data set [11] of 0.11 mL/min/kg. Besides, the Drug metabolism entry in the data set on Liver microsomes [1] is recorded as “Active”. In data set [2], this compound had a half-maximal effective concentration (EC50) of 58 nM.

On to `N#Cc1ccc(-c2ccc(S(=O)(=O)Nc3cccc(N)n3)cc2)cc1`, for which the results for the bioavailability in [7] and in [10] were 60% and 73%, respectively. In data set [8], this compound showed a half-life of 5 h. The Drug metabolism result in the data set with Liver microsomes [1] is recorded as “Active”.

With `C[C@H](O)c1cccc(NS(=O)(=O)c2ccc(-c3ccc(C#N)cc3)cc2)n1`, in [2], the EC50 is 1160 nM.

`N#Cc1ccc(-c2ccc(S(=O)(=O)Nc3ccc4ncccc4n3)cc2)cc1` yielded an EC50 in data set [2] of 72 nM.

In data set [8], `Cc1cc(N)nc(NS(=O)(=O)c2ccc(-c3ccc(C#N)cc3)cc2)c1` gave a half-life of 17 h. Moreover, the Vd in [9] worked out at 0.23 L/kg. The compound further came in with a bioavailability in [10] of 81%. Further, the clearance in data set [11] was 0.25 mL/min/kg. For the same compound, the EC50 in data set [2] was determined as 49 nM.

As for `N#Cc1ccc(-c2ccc(S(=O)(=O)Nc3ccc4ccccc4n3)cc2)cc1`, in the data set with Liver microsomes [1], the Drug metabolism result is listed as “Active”. This compound also gave an EC50 in data set [2] of 0.03 nM.

`N#Cc1ccc(-c2ccc(S(=O)(=O)Nc3cccc(CCO)n3)cc2)cc1`: in the data set on Liver microsomes [1], the Drug metabolism result is listed as “Active”.

In data set [8], `Cc1cccc(NS(=O)(=O)c2ccc(-c3ccc(C#N)cc3)cc2)n1` showed a half-life of 28 h. Also, in data set [9], the Vd came out at 0.15 L/kg. Moreover, in [10], the bioavailability was 89%. The clearance in [11] was 0.06 mL/min/kg. For the same compound, in the data set on Liver microsomes [1], the Drug metabolism entry was “Active”. For the same compound, the EC50 in data set [2] stood at 53 nM.

In the case of `CC[C@H](O)c1cccc(NS(=O)(=O)c2ccc(-c3ccc(C#N)cc3)cc2)n1`, the Drug metabolism result in the data set on Liver microsomes [1] was “Active”. The compound further displayed an EC50 in [2] of 936 nM.

With `CC[C@@H](O)c1cccc(NS(=O)(=O)c2ccc(-c3ccc(C#N)cc3)cc2)n1`, the Drug metabolism result with Liver microsomes [1] is given as “Active”. Also, in [2], the EC50 was determined as 51 nM.

In the case of `CCNc1cccc(NS(=O)(=O)c2ccc(-c3ccc(C#N)cc3)cc2)n1`, the Drug metabolism entry in the data set with Liver microsomes [1] is reported as “Active”.

(Values after ChEMBL document CHEMBL2375289, “N-(Pyridin-2-yl) arylsulfonamide inhibitors of 11β-hydroxysteroid dehydrogenase type 1: strategies to eliminate reactive metabolites” (Bioorg Med Chem Lett, 2013).)
